Calls of active or inactive are those of the source. The calls are words filed in the database; no cut-off is given here.
Tests used:
HT-29 [1] = assay: Antiproliferative activity against human HT-29 cells after 2 days by MTT assay; type: functional, cell-based; conditions: HT-29, 48 h
MCF7 = assay: Antiproliferative activity against human MCF7 cells after 2 days by MTT assay; type: functional, cell-based; conditions: MCF7, 48 h
A549 [2] = assay: Antiproliferative activity against human A549 cells after 2 days by MTT assay; type: functional, cell-based; conditions: A549, 48 h
HEK293 = assay: Antiproliferative activity against HEK293 cells after 2 days by MTT assay; type: ADME, cell-based; conditions: Homo sapiens, HEK293, 48 h
A549 [3] = assay: Cell cycle arrest in human A549 cells assessed as accumulation at sub-G0 phase at 15 nM after 24 hrs by propidium iodide staining based flow cytometry (reference value: 2 +/- 1%); type: functional
How it was run: (§1)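 A549 cells maintained in DMEM (1 g/L glucose, 2 mM glutamine, penicillin/streptomycin/amphotericin B, 10% FBS) and treated for 24 h. Cells were then fixed, RNase-treated and stained with propidium iodide. DNA content was measured by flow cytometry to give cell-cycle phase distribution, including a sub-G1 peak. Data are means (±SD) of two experiments.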

A549 [4] = assay: Cell cycle arrest in human A549 cells assessed as accumulation at G0/G1 phase at 15 nM after 24 hrs by propidium iodide staining based flow cytometry (reference value: 73 +/- 3%); type: functional; how it was run: as §1
A549 [5] = assay: Cell cycle arrest in human A549 cells assessed as accumulation at S phase at 15 nM after 24 hrs by propidium iodide staining based flow cytometry (reference value: 15 +/- 6%); type: functional; how it was run: as §1
A549 [6] = assay: Cell cycle arrest in human A549 cells assessed as accumulation at G2/M phase at 15 nM after 24 hrs by propidium iodide staining based flow cytometry (reference value: 11 +/- 4%); type: functional; how it was run: as §1
A549 [7] = assay: Cell cycle arrest in human A549 cells assessed as accumulation at G2/M phase at 0.5 times antiproliferative IC50 after 24 hrs by propidium iodide staining based flow cytometry; type: functional; how it was run: as §1
HT-29 [8] = assay: Downregulation of c-Myc gene expression in human HT-29 cells assessed as c-Myc mRNA level at 10 nM after 48 hrs by RT-PCR method (reference value: 100%); type: functional
How it was run: (§2)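 HT-29 cells were taken at 70–80% confluence and seeded at 1.5 x 10^5 per well. After 24 h they were exposed to compound for 48 h. Total RNA was isolated and TaqMan RT-qPCR run for VEGF-A, c-MYC and hTERT, normalized to β-actin. Expression is given as percent of DMSO control, with at least three measurements and one-sample t-tests.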

HT-29 [9] = assay: Downregulation of hTERT gene expression in human HT-29 cells assessed as hTERT mRNA level at 10 nM after 48 hrs by RT-PCR method (reference value: 100%); type: functional; how it was run: as §2
HT-29 [10] = assay: Downregulation of VEGF gene expression in human HT-29 cells assessed as VEGF mRNA level at 10 nM after 48 hrs by RT-PCR method (reference value: 100%); type: functional; how it was run: as §2
HT-29 [11] = assay: Inhibition of VEGF protein secretion in human HT-29 cells assessed as VEGF protein level at 10 nM after 48 hrs by ELISA (reference value: 100%); type: functional; design: scale not given: the % may be the effect or the level left
A549 [12] = assay: Cell cycle arrest in human A549 cells assessed as accumulation at sub-G0 phase at 50 nM after 24 hrs by propidium iodide staining based flow cytometry (reference value: 2 +/- 1%); type: functional; how it was run: as §1
A549 [13] = assay: Cell cycle arrest in human A549 cells assessed as accumulation at G0/G1 phase at 50 nM after 24 hrs by propidium iodide staining based flow cytometry (reference value: 73 +/- 3%); type: functional; how it was run: as §1
A549 [14] = assay: Cell cycle arrest in human A549 cells assessed as accumulation at S phase at 50 nM after 24 hrs by propidium iodide staining based flow cytometry (reference value: 15 +/- 6%); type: functional; how it was run: as §1
A549 [15] = assay: Cell cycle arrest in human A549 cells assessed as accumulation at G2/M phase at 50 nM after 24 hrs by propidium iodide staining based flow cytometry (reference value: 11 +/- 4%); type: functional; how it was run: as §1
A549 [16] = assay: Cell cycle arrest in human A549 cells assessed as accumulation at G2/M phase at 3 nM after 24 hrs by propidium iodide staining based flow cytometry; type: functional; how it was run: as §1
HT-29 [17] = assay: Downregulation of c-Myc gene expression in human HT-29 cells assessed as c-Myc mRNA level at […] after 48 hrs by RT-PCR method (reference value: 100%); type: functional
HT-29 [18] = assay: Downregulation of hTERT gene expression in human HT-29 cells assessed as hTERT mRNA level at […] after 48 hrs by RT-PCR method (reference value: 100%); type: functional
HT-29 [19] = assay: Downregulation of VEGF gene expression in human HT-29 cells assessed as VEGF mRNA level at […] after 48 hrs by RT-PCR method (reference value: 100%); type: functional
HT-29 [20] = assay: Inhibition of VEGF protein secretion in human HT-29 cells assessed as VEGF protein level at […] after 48 hrs by ELISA (reference value: 100%); type: functional; design: scale not given: the % may be the effect or the level left
A549 [21] = assay: Cell cycle arrest in human A549 cells assessed as accumulation at G2/M phase at antiproliferative IC50 after 24 hrs by propidium iodide staining based flow cytometry; type: functional
How it was run: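 A549 cells kept in DMEM (1 g/L glucose, 2 mM glutamine, antibiotics, amphotericin B, 10% FBS), treated 24 h with compound from 10 mM DMSO stock; fixed, RNase-treated, stained with propidium iodide, DNA content read by flow cytometry for phase distribution. Average (±SD) of two experiments.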

HT-29 [22] = assay: Downregulation of c-Myc gene expression in human HT-29 cells assessed as c-Myc mRNA level at 3 nM after 48 hrs by RT-PCR method (reference value: 100%); type: functional
How it was run: (§3)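 HT-29 cells (1.5 x 10^5 per well, six-well plate) seeded 24 h, then exposed 48 h with DMSO control; total RNA extracted, target mRNA quantified by TaqMan RT-qPCR, normalized to β-actin, expressed as percentage of control. At least three measurements; one-sample t-tests.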

HT-29 [23] = assay: Downregulation of hTERT gene expression in human HT-29 cells assessed as hTERT mRNA level at 3 nM after 48 hrs by RT-PCR method (reference value: 100%); type: functional; how it was run: as §3
HT-29 [24] = assay: Downregulation of VEGF gene expression in human HT-29 cells assessed as VEGF mRNA level at 3 nM after 48 hrs by RT-PCR method (reference value: 100%); type: functional; how it was run: as §3
HT-29 [25] = assay: Inhibition of VEGF protein secretion in human HT-29 cells assessed as VEGF protein level at 3 nM after 48 hrs by ELISA (reference value: 100%); type: functional; design: scale not given: the % may be the effect or the level left
How it was run: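 HT-29 cells (1.5 x 10^5 per well, six-well plate) seeded 24 h, then treated 48 h with DMSO control; secreted VEGF in culture supernatant measured by human VEGF ELISA kit, expressed as percentage of control. At least three measurements.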

Row | Compound | IC50 (HT-29 [1]) [nM] | IC50 (MCF7) [nM] | IC50 (A549 [2]) [nM] | IC50 (HEK293) [nM] | Activity (A549 [3]) [%] | Activity (A549 [4]) [%] | Activity (A549 [5]) [%] | Activity (A549 [6]) [%] | Activity (A549 [16]) | Activity (HT-29 [17]) [%] | Activity (HT-29 [18]) [%] | Activity (HT-29 [19]) [%] | Activity (HT-29 [20]) [%] | also measured
1 | COc1cc2c(c(OC)c1OC)-c1ccc(OC)c(=O)cc1[C@@H](NC(=O)CBr)CC2 | 13.7 | 16.4 | 26 | 14.4 | 3 | 25 | 19 | 53 | – | – | – | – | – | Activity (A549 [7]): Active; Activity (HT-29 [8]): 35%; Activity (HT-29 [9]): 79%; Activity (HT-29 [10]): 44%; Activity (HT-29 [11]): 100%
2 | COc1cc2c(c(OC)c1OC)-c1ccc(OC)c(=O)cc1[C@@H](NC(=O)c1ccccc1)CC2 | 8.1 | 5 | 10 | 13 | – | – | – | – | – | – | – | – | – | Activity (A549 [12]): 4%; Activity (A549 [13]): 29%; Activity (A549 [14]): 28%; Activity (A549 [15]): 40%
3 | COc1cc2c(c(OC)c1OC)-c1ccc(OC)c(=O)cc1[C@@H](NC(=O)CC1CCCCC1)CC2 | 8.7 | 9 | 19.4 | 10.5 | – | – | – | – | – | – | – | – | – | –

Stronger by IC50 (HT-29 [1]), values ahead:

Row | IC50 (HT-29 [1]) [nM] | IC50 (MCF7) [nM] | IC50 (A549 [2]) [nM] | Compound | IC50 (HEK293) [nM] | Activity (A549 [3]) [%] | Activity (A549 [4]) [%] | Activity (A549 [5]) [%] | Activity (A549 [6]) [%] | Activity (A549 [16]) | Activity (HT-29 [17]) [%] | Activity (HT-29 [18]) [%] | Activity (HT-29 [19]) [%] | Activity (HT-29 [20]) [%] | also measured
4 | 1.79 | 6.7 | 6.6 | COc1cc2c(c(OC)c1OC)-c1ccc(OC)c(=O)cc1[C@@H](NC(=O)c1ccc(Cl)cc1)CC2 | 10.1 | 2 | 27 | 14 | 48 | Active | 37 | 73 | 37 | 54 | –
5 | 4.6 | 29 | 12.3 | COc1cc2c(c(OC)c1OC)-c1ccc(OC)c(=O)cc1[C@@H](NC(=O)CCl)CC2 | 4.56 | 2 | 22 | 20 | 55 | – | – | – | – | – | Activity (A549 [21]): Active; Activity (HT-29 [22]): 74%; Activity (HT-29 [23]): 66%; Activity (HT-29 [24]): 76%; Activity (HT-29 [25]): 100%
6 | 2.3 | 4.5 | 13 | COc1cc2c(c(OC)c1OC)-c1ccc(OC)c(=O)cc1[C@@H](NC(=O)c1ccccc1Cl)CC2 | 5.93 | 3 | 11 | 26 | 55 | Active | 38 | 54 | 32 | 54 | –

Reference: ChEMBL document CHEMBL4196091 (Eur J Med Chem, 2018)
